The source made the active and inactive calls. No cut-off for these calls is given here.
Tests used:
[1] = test system: PC-3; test: Cytotoxicity against human PC3 cells after 72 hrs by MTT assay; format: functional, cell-based; conditions: PC-3, 72 h
Outline: (§1)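 Cells grown in RPMI-1640 with heat-inactivated 10% FBS, penicillin 100 units/mL, streptomycin, 37 °C, 20% O₂, 5% CO₂. Compounds from 10.0 mg/mL DMSO stocks, diluted. Cells plated 24 h, then exposed to a range of concentrations for 72 h; viable cells read by MTT kit per manufacturer's instructions.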

[2] = test system: A549; test: Cytotoxicity against human A549 cells after 72 hrs by MTT assay; format: functional, cell-based; conditions: A549, 72 h; outline: as §1
[3] = test system: HCT-116; test: Cytotoxicity against human HCT116 cells after 72 hrs by MTT assay; format: functional, cell-based; conditions: HCT-116, 72 h; outline: as §1
[4] = test system: HL-60; test: Cytotoxicity against human HL60 cells after 72 hrs by MTT assay; format: functional, cell-based; conditions: HL-60, 72 h; outline: as §1
[5] = test system: KB; test: Cytotoxicity against human KB cells after 72 hrs by MTT assay; format: functional, cell-based; outline: as §1
[6] = biological target: T1, Phosphatidylinositol 4,5-bisphosphate 3-kinase catalytic subunit alpha isoform (Homo sapiens, UniProt P42336); test: Inhibition of PI3Kalpha using diC8-PI(4,5)P2 as substrate after 3 hrs by competitive fluorescence polarization assay
Outline: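 Competitive fluorescence polarization. Buffer includes MgCl₂ and 10 mM DTT, with diC₈-PI(4,5)P₂ as substrate. Incubated 3 h at room temperature, then quenched with chelators. Phosphoinositide binding protein and a fluorophore-labeled phosphoinositide tracer were added, and samples equilibrated 1 h in the dark before reading.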

[7] = biological target: T1, Phosphatidylinositol 4,5-bisphosphate 3-kinase catalytic subunit alpha isoform; test: Inhibition of PI3Kalpha-mediated AKT Ser473 phosphorylation in human PC3 cells at 10 uM after 3 hrs by Western blot analysis; format: cell-based; conditions: PC-3
Outline: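 PC3 cells exposed to compound for 3 h. Lysates run on SDS–PAGE and probed for pAkt Ser473 by Western blot, with actin as internal control.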

[8] = biological target: T1, Phosphatidylinositol 4,5-bisphosphate 3-kinase catalytic subunit alpha isoform; test: Ratio of IC50 for WR1 to compound IC50 for PI3Kalpha using diC8-PI(4,5)P2 as substrate after 3 hrs by competitive fluorescence polarization assay

T1 sequence (P42336 whole entry, canonical isoform): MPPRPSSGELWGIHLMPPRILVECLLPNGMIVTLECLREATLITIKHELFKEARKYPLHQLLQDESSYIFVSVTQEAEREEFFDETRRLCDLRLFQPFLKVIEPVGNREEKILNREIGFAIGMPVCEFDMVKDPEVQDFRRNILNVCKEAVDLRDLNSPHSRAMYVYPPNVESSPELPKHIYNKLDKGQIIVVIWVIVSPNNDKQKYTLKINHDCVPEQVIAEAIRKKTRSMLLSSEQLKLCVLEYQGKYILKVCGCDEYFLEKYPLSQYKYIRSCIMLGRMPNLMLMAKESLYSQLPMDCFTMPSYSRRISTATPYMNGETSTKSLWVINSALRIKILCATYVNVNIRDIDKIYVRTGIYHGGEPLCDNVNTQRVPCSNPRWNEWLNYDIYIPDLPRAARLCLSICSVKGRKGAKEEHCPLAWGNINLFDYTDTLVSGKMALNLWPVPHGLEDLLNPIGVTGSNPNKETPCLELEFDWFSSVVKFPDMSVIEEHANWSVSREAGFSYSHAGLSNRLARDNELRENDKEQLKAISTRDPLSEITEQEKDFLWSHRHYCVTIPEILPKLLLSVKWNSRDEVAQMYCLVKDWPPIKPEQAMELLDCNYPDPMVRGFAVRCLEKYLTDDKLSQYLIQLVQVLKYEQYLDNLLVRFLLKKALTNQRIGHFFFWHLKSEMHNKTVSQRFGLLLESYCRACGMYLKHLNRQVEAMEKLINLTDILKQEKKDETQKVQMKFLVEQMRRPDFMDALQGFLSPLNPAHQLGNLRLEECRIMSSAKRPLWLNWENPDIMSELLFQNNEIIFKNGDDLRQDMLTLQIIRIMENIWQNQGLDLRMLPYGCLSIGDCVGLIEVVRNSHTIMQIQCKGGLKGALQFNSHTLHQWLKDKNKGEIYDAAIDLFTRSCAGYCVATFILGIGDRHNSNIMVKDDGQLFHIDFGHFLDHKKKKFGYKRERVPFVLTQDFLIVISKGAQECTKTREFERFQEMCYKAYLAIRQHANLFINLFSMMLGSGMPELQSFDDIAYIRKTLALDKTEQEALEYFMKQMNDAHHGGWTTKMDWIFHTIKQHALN

Which IC50 [1] does the source give for `COc1ccc(S(=O)(=O)c2nc3ccccc3nc2N2CCCC(O)C2)cc1` (stereo unspecified) here?
The IC50 was 3.41 µM.

What about the IC50 [2] of the same compound?
The IC50 was 2.18 µM.

What about the IC50 [3] of the same compound?
The IC50 was 3.52 µM.

What about the IC50 [4] of the same compound?
The IC50 was 3.05 µM.

What about the IC50 [5] of the same compound?
Its IC50 is 2.12 µM.

`O=S(=O)(c1ccc(F)cc1)c1nc2ccccc2nc1N1CCCC1` was tested. Which IC50 [1] did it give?
The IC50 was 12.4 µM.

And the IC50 [2]?
Its IC50 is 31.1 µM.

And the IC50 [3]?
The IC50 was 20.6 µM.

And the IC50 [4]?
Its IC50 is 12.8 µM.

What about the IC50 [5] of the same compound?
Its IC50 is 30.1 µM.

How did the IC50 [1] turn out when `O=S(=O)(c1ccc(Br)cc1)c1nc2ccccc2nc1N1CCCC1` was run?
The IC50 was greater than 50 µM.

What about the IC50 [2] of the same compound?
Its IC50 is greater than 50 µM.

And the IC50 [3]?
Its IC50 is 37.7 µM.

What about the IC50 [4] of the same compound?
Its IC50 is 6.07 µM.

What about the IC50 [5] of the same compound?
The IC50 was greater than 50 µM.

Which IC50 [1] does the source give for `O=S(=O)(c1ccc(Br)cc1)c1nc2ccccc2nc1N1CCCC(O)C1` (stereo unspecified) here?
Its IC50 is 3.69 µM.

And the IC50 [2]?
The IC50 was 2.1 µM.

And the IC50 [3]?
Its IC50 is 2.11 µM.

And the IC50 [4]?
Its IC50 is 3.43 µM.

And the IC50 [5]?
The IC50 was 3.72 µM.

What does the source list for `O=S(=O)(c1ccccc1)c1nc2ccccc2nc1N1CCOCC1`?
IC50 [1]: 18.9 µM; IC50 [2]: 12.6 µM; IC50 [3]: 5.35 µM; IC50 [4]: 4.47 µM; IC50 [6]: 0.44 µM

With `Cc1ccc(S(=O)(=O)c2nc3ccccc3nc2N2CCc3ccccc3C2)cc1` as the compound, how does the IC50 [1] read?
Its IC50 is 22.4 µM.

What about the IC50 [2] of the same compound?
Its IC50 is greater than 50 µM.

What about the IC50 [3] of the same compound?
Its IC50 is 39 µM.

And the IC50 [4]?
Its IC50 is 3.61 µM.

What about the IC50 [5] of the same compound?
The IC50 was 32.1 µM.

With `O=S(=O)(c1ccccc1)c1nc2ccccc2nc1N1CCc2ccccc2C1` as the compound, how does the IC50 [1] read?
Its IC50 is 5.01 µM.

What about the IC50 [2] of the same compound?
The IC50 was 19.8 µM.

What about the IC50 [3] of the same compound?
Its IC50 is 18.7 µM.

What about the IC50 [4] of the same compound?
The IC50 was 0.88 µM.

And the IC50 [5]?
Its IC50 is 26.3 µM.

What about the IC50 [6] of the same compound?
Its IC50 is greater than 50 µM.

What does the source list for `COc1ccc(S(=O)(=O)c2nc3ccccc3nc2N2CCc3ccccc3C2)cc1`?
IC50 [1]: > 50 µM; IC50 [2]: > 50 µM; IC50 [3]: 22.1 µM; IC50 [4]: 3.69 µM; IC50 [5]: > 50 µM

How did the IC50 [1] turn out when `O=S(=O)(c1ccc(Br)cc1)c1nc2ccccc2nc1N1CCc2ccccc2C1` was run?
The IC50 was greater than 50 µM.

And the IC50 [2]?
Its IC50 is greater than 50 µM.

What about the IC50 [3] of the same compound?
Its IC50 is greater than 50 µM.

And the IC50 [4]?
The IC50 was 2.61 µM.

And the IC50 [5]?
Its IC50 is greater than 50 µM.

`Cc1ccc(S(=O)(=O)c2nc3ccccc3nc2N2CCC(O)CC2)cc1` was tested. Which IC50 [1] did it give?
Its IC50 is 9.52 µM.

What about the IC50 [2] of the same compound?
The IC50 was 4.02 µM.

What about the IC50 [3] of the same compound?
The IC50 was 5.44 µM.

What about the IC50 [4] of the same compound?
The IC50 was 4.05 µM.

And the IC50 [5]?
Its IC50 is 6.14 µM.

How did the IC50 [1] turn out when `Cc1ccc(S(=O)(=O)c2nc3ccccc3nc2N2CCCC2)cc1` was run?
The IC50 was greater than 50 µM.

And the IC50 [2]?
Its IC50 is greater than 50 µM.

And the IC50 [3]?
Its IC50 is greater than 50 µM.

And the IC50 [4]?
The IC50 was 9.72 µM.

And the IC50 [5]?
Its IC50 is greater than 50 µM.

What does the source list for `O=S(=O)(c1ccc(F)cc1)c1nc2ccccc2nc1N1CCc2ccccc2C1`?
IC50 [1]: 9.23 µM; IC50 [2]: 22.9 µM; IC50 [3]: 16.6 µM; IC50 [4]: 4.08 µM; IC50 [5]: 35.4 µM

`O=S(=O)(c1ccc(F)cc1)c1nc2ccccc2nc1N1CCC(O)CC1` was tested. Which IC50 [1] did it give?
The IC50 was 2.01 µM.

And the IC50 [2]?
Its IC50 is 20.2 µM.

What about the IC50 [3] of the same compound?
The IC50 was 1.34 µM.

What about the IC50 [4] of the same compound?
The IC50 was 1.45 µM.

What about the IC50 [5] of the same compound?
The IC50 was 9.58 µM.

`O=S(=O)(c1ccc(Br)cc1)c1nc2ccccc2nc1N1CCC(O)CC1` was tested. Which IC50 [1] did it give?
Its IC50 is 2.02 µM.

And the IC50 [2]?
Its IC50 is 0.95 µM.

What about the IC50 [3] of the same compound?
The IC50 was 1.65 µM.

What about the IC50 [4] of the same compound?
The IC50 was 0.34 µM.

And the IC50 [5]?
The IC50 was 2.32 µM.

What about the IC50 [6] of the same compound?
The IC50 was 0.025 µM.

And the inhibition [7]?
Its inhibition is “Active”.

Which IC50 [1] does the source give for `O=S(=O)(c1ccccc1)c1nc2ccccc2nc1N1CCCC1` here?
Its IC50 is 20.8 µM.

And the IC50 [2]?
The IC50 was 34.8 µM.

And the IC50 [3]?
The IC50 was 24.2 µM.

And the IC50 [4]?
The IC50 was 3.46 µM.

And the IC50 [5]?
The IC50 was 35.8 µM.

What about the IC50 [6] of the same compound?
The IC50 was 21.8 µM.

`O=S(=O)(c1ccccc1)c1nc2ccccc2nc1N1CCCC(O)C1` (stereo unspecified) was tested. Which IC50 [1] did it give?
Its IC50 is 2.1 µM.

And the IC50 [2]?
Its IC50 is 0.31 µM.

And the IC50 [3]?
The IC50 was 1.39 µM.

And the IC50 [4]?
The IC50 was 3.02 µM.

And the IC50 [5]?
Its IC50 is 3.59 µM.

Which IC50 [1] does the source give for `Cc1ccc(S(=O)(=O)c2nc3ccccc3nc2N2CCCC(O)C2)cc1` (stereo unspecified) here?
Its IC50 is 5.33 µM.

What about the IC50 [2] of the same compound?
Its IC50 is 1.35 µM.

What about the IC50 [3] of the same compound?
Its IC50 is 3.27 µM.

What about the IC50 [4] of the same compound?
The IC50 was 6.08 µM.

What about the IC50 [5] of the same compound?
The IC50 was 6.08 µM.

`O=S(=O)(c1ccccc1)c1nc2ccccc2nc1N1CCC(O)CC1` was tested. Which IC50 [1] did it give?
The IC50 was 4.98 µM.

What about the IC50 [2] of the same compound?
Its IC50 is 2.06 µM.

What about the IC50 [3] of the same compound?
The IC50 was 1.87 µM.

What about the IC50 [4] of the same compound?
The IC50 was 2.9 µM.

And the IC50 [5]?
Its IC50 is 5.36 µM.

What about the IC50 [6] of the same compound?
The IC50 was 0.079 µM.

And the Ratio IC50 [8]?
The Ratio IC50 was 6.

With `O=S(=O)(c1ccc(F)cc1)c1nc2ccccc2nc1N1CCCC(O)C1` (stereo unspecified) as the compound, how does the IC50 [1] read?
The IC50 was 2.13 µM.

And the IC50 [2]?
Its IC50 is 8.17 µM.

What about the IC50 [3] of the same compound?
Its IC50 is 5.5 µM.

And the IC50 [4]?
The IC50 was 2.62 µM.

And the IC50 [5]?
The IC50 was 18.3 µM.

Which results are given for `COc1ccc(S(=O)(=O)c2nc3ccccc3nc2N2CCC(O)CC2)cc1`?
IC50 [1]: 9.73 µM; IC50 [2]: 5.11 µM; IC50 [3]: 4.69 µM; IC50 [4]: 3.23 µM; IC50 [5]: 8.06 µM

For `COc1ccc(S(=O)(=O)c2nc3ccccc3nc2N2CCCC2)cc1`, which IC50 [1] is on record?
The IC50 was greater than 50 µM.

What about the IC50 [2] of the same compound?
The IC50 was greater than 50 µM.

And the IC50 [3]?
The IC50 was greater than 50 µM.

And the IC50 [4]?
The IC50 was 16 µM.

What about the IC50 [5] of the same compound?
The IC50 was greater than 50 µM.

From ChEMBL document CHEMBL2016444, “Discovery of novel 2-piperidinol-3-(arylsulfonyl)quinoxalines as phosphoinositide 3-kinase α (PI3Kα) inhibitors” (Bioorg Med Chem, 2012)
